According to ChEMBL document CHEMBL1133771, “Synthesis and pharmacological evaluation of new pyrazolidine-3, 5-diones as AT(1) angiotensin II receptor antagonists” (J Med Chem, 2000):

Legend:
[1] = molecular target: T1, Angiotensin II receptor (Homo sapiens, UniProt P30556+P50052); assay: (§1) In vitro antagonist activity, Inhibition of angiotensin II (50 nM) mediated increase in cytosolic [Ca2+] conc. in PLC-PRF-5 cells; assay type: functional, cell-based
T1 sequence (P30556 whole entry): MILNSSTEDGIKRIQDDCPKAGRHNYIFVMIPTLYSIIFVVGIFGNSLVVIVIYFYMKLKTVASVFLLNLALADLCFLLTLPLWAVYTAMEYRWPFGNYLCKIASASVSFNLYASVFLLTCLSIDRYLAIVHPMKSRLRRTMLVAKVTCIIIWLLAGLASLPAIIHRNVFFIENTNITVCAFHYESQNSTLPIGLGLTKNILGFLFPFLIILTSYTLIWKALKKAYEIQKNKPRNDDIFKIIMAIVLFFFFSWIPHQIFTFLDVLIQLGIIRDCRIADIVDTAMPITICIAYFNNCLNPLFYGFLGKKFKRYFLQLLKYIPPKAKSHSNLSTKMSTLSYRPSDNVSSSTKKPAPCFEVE
T1 sequence (P50052 whole entry): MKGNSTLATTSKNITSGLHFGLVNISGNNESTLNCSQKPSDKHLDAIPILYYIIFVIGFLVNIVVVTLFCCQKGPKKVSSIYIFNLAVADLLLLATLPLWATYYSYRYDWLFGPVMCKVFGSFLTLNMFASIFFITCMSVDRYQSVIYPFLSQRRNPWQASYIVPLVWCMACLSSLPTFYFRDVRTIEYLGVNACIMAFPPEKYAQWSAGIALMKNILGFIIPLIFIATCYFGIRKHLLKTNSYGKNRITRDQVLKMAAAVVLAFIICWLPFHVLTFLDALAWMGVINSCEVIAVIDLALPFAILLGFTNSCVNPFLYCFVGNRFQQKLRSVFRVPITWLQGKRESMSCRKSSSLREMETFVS
Procedure, shortened: (§2)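 PLC-PRF-5 cells were preincubated with compound, then stimulated with 50 nM angiotensin II. The rise in intracellular cytosolic Ca2+ concentration was measured, and inhibition of that rise is given as IC50.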

[2] = molecular target: T2, Type-1 angiotensin II receptor (Homo sapiens, UniProt P30556); assay: Binding affinity against AT1 in human hepatoma cell line, PLC-PRF-5
T2 sequence (P30556 whole entry): T1 sequence (P30556 whole entry)
Procedure, shortened: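 Crude membranes from PLC-PRF human hepatoma cells were prepared by lysis in ice-cold Tris/HCl 50 mM, MgCl2 2 mM, pH 7.4, then spun at 30000g. 100 µg protein was incubated 1 h at 25 °C with 3 nM [3H]AII. Nonspecific binding was taken with 1 µM losartan. Compounds were tested at 10-10–10-5 M, with filtration and scintillation counting.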

[3] = as §1; assay type: functional, cell-based; details: Homo sapiens; procedure, shortened: as §2

| Compound | IC50 [1] [nM] | Ki [2] [nM] | IC50 [3] [nM] |
| --- | --- | --- | --- |
| O=C1N(Cc2ccc(-c3ccccc3-c3nn[nH]n3)cc2)N(c2ccccc2)C(=O)C12CCCC2 | 89 |  |  |
| CCCCN1C(=O)C2(CCCC2)C(=O)N1Cc1ccc(C(=O)Nc2ccccc2C(=O)O)cc1 |  | 2000 |  |
| CCCCN1C(=O)C2(CCCC2)C(=O)N1Cc1ccc(-c2ccccc2C(=O)O)cc1 |  | 3160 |  |
| CCCCN1C(=O)C2(CCCC2)C(=O)N1Cc1ccc(-c2ccccc2)cc1 |  | > 10000 |  |
| O=C1N(Cc2ccccc2)N(Cc2ccc(-c3ccccc3-c3nn[nH]n3)cc2)C(=O)C12CCCC2 |  | 402 |  |
| CCCN1C(=O)C2(CCCC2)C(=O)N1Cc1ccc(-c2ccccc2S(=O)(=O)NC(=O)c2ccccc2)cc1 | 52 | 40 |  |
| CCCCN1C(=O)C2(CCCC2)C(=O)N1Cc1ccc(-c2ccccc2C#N)cc1 |  | > 10000 |  |
| CCCCN1C(=O)C2(CCCC2)C(=O)N1Cc1ccc(NC(=O)c2ccccc2C(=O)O)cc1 |  | 398 |  |
| CCCCN1C(=O)C2(CCCC2)C(=O)N1Cc1ccc(-c2ccccc2S(=O)(=O)NC(C)(C)C)cc1 |  | > 10000 |  |
| CCCCN1C(=O)C2(CCCC2)C(=O)N1Cc1ccc(C(=O)Nc2cccc(C(=O)O)c2)cc1 |  | > 10000 |  |
| CCCCN1C(=O)C(C)(C)C(=O)N1Cc1ccc(-c2ccccc2S(=O)(=O)NC(=O)c2ccccc2)cc1 | 26 | 42 |  |
| Cc1ccc(N2C(=O)C3(CCCC3)C(=O)N2Cc2ccc(-c3ccccc3-c3nn[nH]n3)cc2)cc1 |  | 381 |  |
| CCCCN1C(=O)C2(CCCC2)C(=O)N1Cc1ccc(-c2ccccc2S(N)(=O)=O)cc1 |  | > 10000 |  |

Further compounds by falling Ki [2], results first:

| IC50 [1] [nM] | Ki [2] [nM] | IC50 [3] [nM] | Compound |
| --- | --- | --- | --- |
|  | 32 | 33 | CCCCN1C(=O)C(C)(CCCC)C(=O)N1Cc1ccc(-c2ccccc2S(=O)(=O)NC(=O)c2ccccc2)cc1 (configuration not stated) |
| 38 | 32 |  | CCCCN1C(=O)C2(CCCC2)C(=O)N1Cc1ccc(-c2ccccc2S(=O)(=O)NC(=O)NC2CCCCC2)cc1 |
| 22 | 25 |  | CCCCN1C(=O)C2(CCCC2)C(=O)N1Cc1ccc(-c2ccccc2-c2nn[nH]n2)cc1 |
| 28 | 25 |  | CCCCCN1C(=O)C2(CCCC2)C(=O)N1Cc1ccc(-c2ccccc2S(=O)(=O)NC(=O)c2ccccc2)cc1 |
| 15 | 13 |  | CCCCC(=O)NS(=O)(=O)c1ccccc1-c1ccc(CN2C(=O)C3(CCCC3)C(=O)N2CCCC)cc1 |
| 12 | 10 |  | CCCCN1C(=O)C2(CCCC2)C(=O)N1Cc1ccc(-c2ccccc2S(=O)(=O)NC(=O)c2ccccc2)cc1 |
